We go through three compounds from PMC5378272 (Cancer Science, 2017).

For experiment [1], the system named is Molt‐4 cells. Put plainly: Cell cycle analysis by flow cytometry. The class given is cell-based, human. The conditions noted are these: Molt‐4, 3 μM, 24 h; control group 14.9%. Background: In flow cytometry, cells or beads pass a laser one at a time.
For a further experiment, the system named is Aurora B. Put plainly: Western blotting of p‐H3. The experiment is classed as cell-based, human. To be noted: Molt‐4 cells, 24 h, western blot, concentrations up to 6 μM. On the technique in general: Immunoblotting shows a protein as a band on a membrane.
The test system of the next experiment is HUVEC. Put plainly: Tube formation assay. The conditions noted are these: HUVEC on Matrigel, 1.5 or 5 μM, 24 h, vs control. The class given is cell-based, human. In short, it runs like this:
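HUVEC were maintained in endothelial cell medium with 5% FBS, heparin (50 μg/mL) and ECGS (50 μg/mL). Matrigel was polymerised 45 min at 37°C. 4 × 10⁴ cells in complete medium were seeded onto it with vehicle or test compound and incubated 24 h. Networks were imaged by light microscopy and scored as mean loops per field and total branch length (pixels). Results are mean ± SD of five experiments; t-test versus vehicle.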

The target in the next experiment is c‐RAF (Homo sapiens, UniProt P04049, Y340D/Y341D). Put plainly: Kinase inhibition assay. To be noted: Biochemical IC50, cell-free.
Chain of c‐RAF (P04049 306-648 Y340D/Y341D limits assumed): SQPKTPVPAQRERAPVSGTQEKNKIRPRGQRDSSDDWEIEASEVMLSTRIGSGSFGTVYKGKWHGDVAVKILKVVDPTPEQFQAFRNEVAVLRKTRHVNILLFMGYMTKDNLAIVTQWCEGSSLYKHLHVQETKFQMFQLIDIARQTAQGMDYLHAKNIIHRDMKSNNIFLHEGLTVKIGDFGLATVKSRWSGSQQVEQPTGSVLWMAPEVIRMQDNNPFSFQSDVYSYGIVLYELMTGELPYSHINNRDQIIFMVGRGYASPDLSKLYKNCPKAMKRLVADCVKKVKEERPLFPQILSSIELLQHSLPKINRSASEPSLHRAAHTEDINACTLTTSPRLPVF
Another experiment addresses T1, DDR2 (Homo sapiens, UniProt Q16832).
T1 sequence (Q16832 22-855): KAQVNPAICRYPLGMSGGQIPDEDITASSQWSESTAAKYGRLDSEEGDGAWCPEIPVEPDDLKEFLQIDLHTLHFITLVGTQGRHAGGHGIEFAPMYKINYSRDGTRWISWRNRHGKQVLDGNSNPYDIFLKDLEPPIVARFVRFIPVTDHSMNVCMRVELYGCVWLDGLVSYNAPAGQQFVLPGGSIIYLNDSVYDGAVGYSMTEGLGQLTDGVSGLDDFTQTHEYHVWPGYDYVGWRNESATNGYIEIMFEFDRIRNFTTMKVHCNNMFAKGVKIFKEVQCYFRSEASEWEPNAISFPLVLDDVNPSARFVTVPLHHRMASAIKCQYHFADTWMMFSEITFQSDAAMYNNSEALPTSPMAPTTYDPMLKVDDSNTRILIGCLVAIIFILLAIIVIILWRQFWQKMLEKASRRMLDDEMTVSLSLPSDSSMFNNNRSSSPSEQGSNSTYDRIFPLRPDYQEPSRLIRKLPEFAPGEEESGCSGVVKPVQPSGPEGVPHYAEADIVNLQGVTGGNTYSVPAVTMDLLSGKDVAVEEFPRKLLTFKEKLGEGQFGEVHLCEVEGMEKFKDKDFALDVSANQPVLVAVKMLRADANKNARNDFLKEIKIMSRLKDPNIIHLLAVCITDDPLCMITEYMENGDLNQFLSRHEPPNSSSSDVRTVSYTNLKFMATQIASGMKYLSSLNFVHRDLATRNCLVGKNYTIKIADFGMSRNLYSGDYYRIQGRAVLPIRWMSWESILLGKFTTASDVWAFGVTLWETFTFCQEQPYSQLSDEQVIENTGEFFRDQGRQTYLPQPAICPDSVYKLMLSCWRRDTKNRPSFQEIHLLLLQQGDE
Description: Kinase inhibition assay. The conditions noted are these: Biochemical IC50, cell-free.

In another experiment the target is VEGFR2 (Homo sapiens, UniProt P35968). Description: Western blotting of VEGF-stimulated VEGFR2 phosphorylation in HUVEC. To be noted: 1 h pre-treatment, VEGF 100 ng/mL 15 min, western blot. The experiment is classed as cell-based. In short, it runs like this:
(§1)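 Cells (1.5 × 10⁶) were seeded for 24 h, then serum-starved overnight. They were pretreated 1 h with test compound and stimulated with 100 ng/mL ligand for 15 min: rhM‐CSF for CSF‐1R‐transfected 293A (DMEM, 10% FBS) and VEGF165 for HUVEC. Whole-cell lysates were immunoblotted for phospho-CSF1R or phospho-VEGFR2, with total receptor and β‐actin as internal controls.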

A further experiment relates to SMMC‐7721. Description: Tumor xenograft model. The conditions noted are these: SMMC‐7721 xenograft, oral once daily. The experiment is classed as in vivo, BALB/c athymic mice. The gist of the method:
(§2)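 Subjects were 6-week-old female BALB/c athymic mice. Tumour cells in 200 μL serum-free medium were implanted s.c. At 100–150 mm³, mice were randomised (n = 8/group) and dosed by oral gavage once daily with test compound in 0.5% CMC‐Na, sunitinib or vehicle. Doses were 2.5–20 mg/kg for HCT‐8 and SMMC‐7721, and 5–40 mg/kg for A549. Volumes were measured every 3–4 days over 33 or 43 days. Percent TGI at last treatment was computed versus vehicle.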

The subject of a further experiment is COLO‐320 tumor. Description: COLO‐320 xenograft in SCID mice, tumor tissue analysis. To be noted: oral 2.5 or 20 mg/kg/day, 12 days. The class given is in vivo. In short, it runs like this: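 COLO-320 cells implanted s.c. in SCID mice; established tumors dosed orally once daily for 12 days at 2.5 or 20 mg/kg/day, with compound suspended in 0.5% (w/v) CMC-Na. Half of each tumor went to histone extraction and western blot for p-H3 (Ser10) vs total H3, with normal colon as comparator. The other half was formalin-fixed and paraffin-embedded for IHC (CD34, p-H3 Ser10, Ki67).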

For experiment [2], the system named is human blood‐derived monocytes. To be noted: M‐CSF 100 ng/mL, 6 days, 0.3 μM.
The test system of a further experiment is Colo‐320 cells. Description: Growth inhibition of tumor cells. The experiment is classed as cell-based. The conditions noted are these: Homo sapiens, COLO 320, 120 h, read-out: GI50, growth inhibition.
For another experiment, the system named is HCT‐8. Put plainly: Tumor xenograft model. The class given is in vivo, BALB/c athymic mice. The conditions noted are these: HCT‐8 xenograft, oral once daily. In short, it runs like this:
as §2

Experiment [3] relates to Molt‐4 cells. Description: Growth inhibition of tumor cells. To be noted: Homo sapiens, MOLT-4, 120 h, read-out: GI50, growth inhibition. The class given is cell-based.
In the next experiment the test system is A549. Description: Tumor xenograft model. The conditions noted are these: oral once daily, 5 to 40 mg/kg. The experiment is classed as in vivo, BALB/c athymic mice. The gist of the method: as §2
The next experiment has as its system MGC‐803. Put plainly: Tumor xenograft model. The experiment is classed as in vivo, BALB/c athymic mice. The conditions noted are these: MGC‐803 xenograft; for tumor growth: oral once daily.
In another experiment the target is PLK1 (Homo sapiens, UniProt P53350). Put plainly: Kinase inhibition assay. To be noted: Biochemical IC50, cell-free.
Chain of PLK1 (P53350 whole entry): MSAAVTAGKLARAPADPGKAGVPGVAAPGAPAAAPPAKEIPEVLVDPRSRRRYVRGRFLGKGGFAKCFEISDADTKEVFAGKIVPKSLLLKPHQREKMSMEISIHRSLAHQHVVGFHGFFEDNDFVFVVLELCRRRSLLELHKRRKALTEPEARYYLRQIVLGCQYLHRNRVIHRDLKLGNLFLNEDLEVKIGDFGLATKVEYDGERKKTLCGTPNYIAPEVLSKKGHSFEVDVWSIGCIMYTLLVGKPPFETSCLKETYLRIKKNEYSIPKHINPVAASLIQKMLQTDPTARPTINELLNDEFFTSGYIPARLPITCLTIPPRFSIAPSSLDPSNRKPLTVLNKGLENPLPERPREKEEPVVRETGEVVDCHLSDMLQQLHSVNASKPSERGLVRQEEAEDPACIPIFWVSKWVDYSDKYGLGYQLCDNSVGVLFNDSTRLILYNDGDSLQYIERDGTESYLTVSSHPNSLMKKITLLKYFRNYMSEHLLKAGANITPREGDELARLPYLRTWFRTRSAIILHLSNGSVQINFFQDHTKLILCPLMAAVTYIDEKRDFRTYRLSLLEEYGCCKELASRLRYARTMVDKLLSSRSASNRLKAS
The next experiment has as its system 4T1 breast cancer cells. Description: 4T1 breast cancer model in BALB/c mice, tumor tissue immunohistochemistry. The class given is in vivo.
In the next experiment the target is PLK3 (Homo sapiens, UniProt Q9H4B4). Put plainly: Kinase inhibition assay. To be noted: Biochemical IC50, cell-free.
Chain of PLK3 (Q9H4B4 whole entry): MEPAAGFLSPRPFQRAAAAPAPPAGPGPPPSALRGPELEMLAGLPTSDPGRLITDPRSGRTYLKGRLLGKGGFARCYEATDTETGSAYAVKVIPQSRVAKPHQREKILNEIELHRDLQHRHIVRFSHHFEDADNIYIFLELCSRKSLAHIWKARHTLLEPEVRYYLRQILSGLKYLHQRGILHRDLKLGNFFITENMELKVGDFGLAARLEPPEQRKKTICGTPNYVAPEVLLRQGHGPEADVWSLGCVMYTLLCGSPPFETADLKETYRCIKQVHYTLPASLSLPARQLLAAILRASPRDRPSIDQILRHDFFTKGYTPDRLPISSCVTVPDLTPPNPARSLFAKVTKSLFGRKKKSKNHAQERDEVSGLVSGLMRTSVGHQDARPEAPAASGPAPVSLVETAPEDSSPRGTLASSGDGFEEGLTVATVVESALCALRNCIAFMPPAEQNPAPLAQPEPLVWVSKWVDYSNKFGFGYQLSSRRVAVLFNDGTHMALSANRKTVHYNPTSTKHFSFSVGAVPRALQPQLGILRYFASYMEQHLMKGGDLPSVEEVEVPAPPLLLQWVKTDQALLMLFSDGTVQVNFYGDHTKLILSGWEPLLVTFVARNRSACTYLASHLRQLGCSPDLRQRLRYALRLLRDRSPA
The target in the next experiment is CSF‐1R (Homo sapiens, UniProt P07333). The experiment is classed as cell-based. To be noted: CSF‐1R‐transfected 293A cells, M‐CSF 100 ng/mL, western blot. The gist of the method: as §1
Chain of CSF‐1R (P07333 20-972): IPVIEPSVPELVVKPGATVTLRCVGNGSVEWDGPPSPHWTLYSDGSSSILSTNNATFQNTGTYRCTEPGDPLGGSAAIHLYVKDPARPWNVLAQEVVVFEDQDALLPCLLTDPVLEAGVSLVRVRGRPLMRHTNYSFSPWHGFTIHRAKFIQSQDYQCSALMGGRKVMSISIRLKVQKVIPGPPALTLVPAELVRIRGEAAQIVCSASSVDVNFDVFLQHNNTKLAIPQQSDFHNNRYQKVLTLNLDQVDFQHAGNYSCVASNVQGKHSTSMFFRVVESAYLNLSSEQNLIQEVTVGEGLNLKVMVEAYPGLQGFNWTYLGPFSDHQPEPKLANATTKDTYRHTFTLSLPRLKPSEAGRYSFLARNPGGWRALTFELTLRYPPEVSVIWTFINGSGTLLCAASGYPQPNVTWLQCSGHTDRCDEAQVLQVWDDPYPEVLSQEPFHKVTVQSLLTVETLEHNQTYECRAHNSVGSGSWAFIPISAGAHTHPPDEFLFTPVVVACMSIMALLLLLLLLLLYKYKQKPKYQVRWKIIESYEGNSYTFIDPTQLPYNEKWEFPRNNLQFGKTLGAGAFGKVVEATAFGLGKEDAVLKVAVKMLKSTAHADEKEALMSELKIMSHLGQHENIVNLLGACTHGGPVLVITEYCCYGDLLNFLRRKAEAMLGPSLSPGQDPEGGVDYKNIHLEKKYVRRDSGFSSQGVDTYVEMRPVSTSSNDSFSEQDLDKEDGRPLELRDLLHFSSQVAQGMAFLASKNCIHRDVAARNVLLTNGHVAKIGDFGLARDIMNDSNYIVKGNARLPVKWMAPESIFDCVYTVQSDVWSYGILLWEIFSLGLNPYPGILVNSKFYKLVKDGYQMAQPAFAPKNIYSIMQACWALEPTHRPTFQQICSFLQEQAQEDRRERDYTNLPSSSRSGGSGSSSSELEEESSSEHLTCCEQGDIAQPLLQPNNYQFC
Setting [4] is: immunohistochemistry, vs vehicle.

Chain of VEGFR2 (P35968 20-1356): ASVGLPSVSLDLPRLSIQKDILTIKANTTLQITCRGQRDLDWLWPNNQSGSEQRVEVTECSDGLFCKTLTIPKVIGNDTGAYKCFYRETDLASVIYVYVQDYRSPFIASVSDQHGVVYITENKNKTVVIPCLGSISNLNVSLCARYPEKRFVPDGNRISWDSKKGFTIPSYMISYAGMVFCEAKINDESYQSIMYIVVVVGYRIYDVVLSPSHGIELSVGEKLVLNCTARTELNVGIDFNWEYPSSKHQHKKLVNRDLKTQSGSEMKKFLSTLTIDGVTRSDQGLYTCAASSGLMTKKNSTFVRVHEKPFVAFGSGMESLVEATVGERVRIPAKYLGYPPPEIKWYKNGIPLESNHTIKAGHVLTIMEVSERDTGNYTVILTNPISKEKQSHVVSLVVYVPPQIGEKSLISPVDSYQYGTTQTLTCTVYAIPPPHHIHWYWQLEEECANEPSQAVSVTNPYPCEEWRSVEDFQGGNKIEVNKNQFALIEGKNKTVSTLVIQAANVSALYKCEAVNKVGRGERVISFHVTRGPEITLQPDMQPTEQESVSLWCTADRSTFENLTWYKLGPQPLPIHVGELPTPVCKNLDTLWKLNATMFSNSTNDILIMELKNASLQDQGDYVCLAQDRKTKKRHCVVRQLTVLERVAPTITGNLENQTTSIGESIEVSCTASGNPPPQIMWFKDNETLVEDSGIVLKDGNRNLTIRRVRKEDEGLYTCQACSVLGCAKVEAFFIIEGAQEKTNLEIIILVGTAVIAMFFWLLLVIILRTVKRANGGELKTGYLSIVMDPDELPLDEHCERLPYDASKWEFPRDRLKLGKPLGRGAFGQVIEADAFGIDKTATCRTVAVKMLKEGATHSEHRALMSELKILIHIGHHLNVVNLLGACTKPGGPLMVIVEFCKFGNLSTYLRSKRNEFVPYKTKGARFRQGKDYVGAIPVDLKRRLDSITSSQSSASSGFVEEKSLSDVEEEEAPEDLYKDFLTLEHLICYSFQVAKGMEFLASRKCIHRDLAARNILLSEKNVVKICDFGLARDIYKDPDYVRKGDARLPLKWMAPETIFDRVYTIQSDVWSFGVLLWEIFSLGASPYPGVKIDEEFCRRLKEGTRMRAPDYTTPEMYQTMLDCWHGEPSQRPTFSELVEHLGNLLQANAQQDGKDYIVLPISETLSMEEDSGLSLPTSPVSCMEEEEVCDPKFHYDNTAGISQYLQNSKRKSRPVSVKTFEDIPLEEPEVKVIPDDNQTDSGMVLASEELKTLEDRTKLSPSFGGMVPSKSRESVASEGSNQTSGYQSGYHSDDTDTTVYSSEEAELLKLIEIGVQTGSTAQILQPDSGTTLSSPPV

Turning to `CCN(CC)CCNC(=O)c1c(C)[nH]c(/C=C2\C(=O)Nc3ccc(F)cc32)c1C` [sunitinib, reference compound], in the experiment with Molt‐4 cells [1], the “cells in G2/M phase (of cell cycle phases)” value (shortened to “cells in G2/M phase”) was determined as 20.4%. Further, the “level of p‐H3 (Ser10‐phosphorylated histone 3)” value with Aurora B is “little inhibitory activity”.

Consider `COc1ccc2c(Oc3ccc4c(C(=O)Nc5ccccc5N)cccc4c3)ccnc2c1` [CS2164, N‐(2‐aminophenyl)‐6‐[(7‐methoxy‐4‐quinolinyl)oxy]‐1‐naphthalenecarboxamide], for which, in the experiment with Molt‐4 cells [1], the “cells in G2/M phase” value amounted to 59.5%. Besides, the “number of loops of tubular network structures” value in the experiment on HUVEC was “significant reductions”. Besides, in the experiment on HUVEC, the “total branch lengths of tubular network structures” value is given as “significant reductions”. For the same compound, the IC50 at c‐RAF, at DDR2, against PLK1 and at PLK3 was 100 to 500 nM throughout. Further, the “ligand‐stimulated VEGFR2 tyrosine phosphorylation” value at VEGFR2 is reported as “concentration‐dependent inhibition”. Further, the “50% tumor growth inhibition (TGI50) dose” value in the experiment with SMMC‐7721 and in the experiment on HCT‐8 was 2.5 mg/kg each time. In addition, in the experiment on COLO‐320 tumor, the “vascularization in tumor tissues” value is “decreased vascularization”. Also, in the experiment on COLO‐320 tumor (immunohistochemistry), the “CD34 staining in tumor tissues” value is “remarkably reduced”. In addition, in the experiment on COLO‐320 tumor (setting [4]), the “tissue Ki67 staining” value was “substantial dose‐dependent decrease”. Also, the “tissue p‐H3 staining” value with COLO‐320 tumor (setting [4]) is recorded as “substantial dose‐dependent decrease”. Besides, the “p‐H3 levels in tumor tissue by western blotting” value with COLO‐320 tumor (only tumor tissue, not normal colonic tissue) is given as “reduced p‐H3 levels”. In experiment [2], the “M‐CSF induced differentiation and proliferation of monocytes” value is on record as “almost complete inhibition”. The 50% growth inhibitory concentration (GI50) in the experiment with Colo‐320 cells is 840 nM; in the experiment with Molt‐4 cells [3], 2140 nM. In addition, the TGI50 dose result in the experiment on A549 is given as “around 5 mg/kg”. Besides, in the experiment with MGC‐803 (CS2164 at 5 mg/kg oral daily), the “efficacy compared with sunitinib at 40 mg/kg” value is “comparable”. In addition, the tumor growth result in the experiment on MGC‐803 (1 mg/kg) was “started to demonstrate tumor growth inhibition”; in the experiment with MGC‐803 (5 mg/kg), “near complete inhibition”. Moreover, in the experiment on Aurora B, the “level of p‐H3 (Ser10‐phosphorylated histone 3)” value is listed as “substantial reduction”. Besides, in the experiment on 4T1 breast cancer cells (oral 20 mg/kg daily, day 12, immunohistochemistry), the “tissue CD11b^+ macrophage infiltration” value is listed as “decreased”. The “CSF‐1R^+ cells in tumor tissue” value in the experiment with 4T1 breast cancer cells (oral 2.5 or 20 mg/kg/day, 12 days, immunohistochemistry) is “dramatic reduction”. Further, on CSF‐1R, the “CSF‐1R phosphorylation induced by M‐CSF” value is reported as “concentration‐dependent inhibition”.

As for `CNC(=O)c1cc(Oc2ccc(NC(=O)Nc3ccc(Cl)c(C(F)(F)F)c3)cc2)ccn1` [sorafenib], in the experiment with Molt‐4 cells [1], the “cells in G2/M phase” value is 13.3%.

As usually defined, the IC50 is the concentration that gives 50% inhibition. Low readings indicate inhibition by little substance, high ones a need for much substance. For orientation: GI50 means the concentration at which growth is held to half of that of the control.
